Data set [1] concerns S. aureus DSM 6247. In words: Antimicrobial activity. To be noted: broth micro dilution, 25 % MHB2, 7.5×10^6 cfu/mL, 37 °C, 20±2 h, triplicates. Format: cell-based, Staphylococcus aureus DSM 6247. The essentials:
(§1)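 Broth microdilution in 25% MHB2. Aqueous peptide stock (3 g/L) serially twofold diluted from 128 µg/mL in eight steps. Overnight 25% MHB2 cultures were diluted 30-fold, grown 4 h (37 °C, 200 rpm), and adjusted by McFarland to give a final 7.5×10^6 cfu/mL. Plates were incubated 20±2 h at 37 °C and OD595 read. MIC was the lowest concentration preventing visible growth. Triplicates.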

In another data set the test system is A. baumannii ATCC 15308. In words: Antimicrobial activity. The data set is classed as cell-based, Acinetobacter baumannii DSM 30008 / ATCC 15308. The settings on record: for MIC: broth micro dilution, 25 % MHB2, 7.5×10^6 cfu/mL, 37 °C, 20±2 h, triplicates. The essentials: as §1
The test system of data set [2] is K. pneumoniae ATCC 10031. The experiment in a line: Antimicrobial activity. The data set is classed as cell-based, Klebsiella pneumoniae DSM 681 / ATCC 10031. The settings on record: broth micro dilution, 25 % MHB2, 7.5×10^6 cfu/mL, 37 °C, 20±2 h, triplicates. The method, boiled down:
as §1

The subject of data set [3] is E. coli BW25113. The experiment in a line: Antimicrobial activity. Format: cell-based, Escherichia coli BW25113. The settings on record: broth micro dilution, 25 % MHB2, 7.5×10^6 cfu/mL, 37 °C, 20±2 h, triplicates. The essentials:
as §1

The test system of data set [4] is A. baumannii ATCC 15308 ribosomes. The experiment in a line: Fluorescence polarization assay, 70S ribosome of A. baumannii. The data set is classed as binding, Acinetobacter baumannii DSM 30008 / ATCC 15308. The settings on record: RF1 added at equimolar quantities to the A. baumannii ribosome preparation. The method, boiled down: (§2)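 70S ribosomes came from log-phase cultures (OD600 ~1): bead-mill lysis in HEPES buffer pH 7.6, DNase I/meropenem, clarification, then 165000 g for 17 h. Concentration by A260 (1 AU = 28 pmol/mL). In casein-blocked wells, ribosomes were twofold diluted in 23 steps (12 µmol/L–2.9 pmol/L) with Cf-labeled peptide added at 40 nmol/L, then incubated 90 min at 28 °C in the dark. Polarization read at ex485/em535. K_d came from a variable-slope dose-response fit of ≥2 triplicate experiments on different days.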

The test system of a further data set is P. aeruginosa ATCC 27853. In words: Antimicrobial activity. The data set is classed as cell-based, Pseudomonas aeruginosa DSM 1117 / ATCC 27853. The settings on record: broth micro dilution, 25 % MHB2, 7.5×10^6 cfu/mL, 37 °C, 20±2 h, triplicates. The essentials:
as §1

The test system of data set [5] is ribosome of S. aureus DSM 6247. In words: Fluorescence polarization assay, 70S ribosome of S. aureus. Format: binding, Staphylococcus aureus DSM 6247. The settings on record: S. aureus ribosome versus E. coli ribosome. The essentials:
as §2
(In fluorescence polarisation assays a small probe gives low polarisation when free and higher when bound to something large.)

Data set [6] concerns E. coli BW25113. In words: Bacterial uptake, peptide quantified by LC-MS. Format: cell-based, Escherichia coli BW25113. To be noted: high cell counts, 30 min. The essentials:
(§3)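 Cultures in 25% MHB2 were grown 4.0±0.25 h after 30-fold dilution, sized by OD600 (1.0 = 1.2×10^9 cfu/mL), pelleted and resuspended to 1.5×10^10 or 1.5×10^9 cfu/mL. Each was mixed 1:1 with medium containing 16 µg/mL peptide and shaken 30 min at 37 °C, with viable counts plated. Peptide in the supernatant (pellets also quantified) was measured by SPE then RP-HPLC-ESI-MS/MS MRM against a cell-free 8 µg/mL control and an on-plate calibration. Uptake was taken as the difference. Triplicate, repeated another day.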

In data set [7] the test system is S. aureus DSM 6247. The experiment in a line: Bacterial uptake, peptide quantified by LC-MS. Format: cell-based, Staphylococcus aureus DSM 6247. To be noted: ∼7.5×10^9 cells/mL, 30 min, relative to cell-free medium, LC-MS MRM (Figure S3). The essentials:
as §3

For a further data set, the system named is E. coli BL21AI. To be noted: E. coli BL21AI incubated with 4 mg/L peptide; cited from earlier work.
The subject of data set [8] is K. pneumoniae ATCC 10031. The experiment in a line: Bacterial uptake, peptide quantified by LC-MS. The data set is classed as cell-based, Klebsiella pneumoniae DSM 681 / ATCC 10031. The settings on record: high cell counts, 30 min. The essentials: as §3
For data set [9], the system named is Gram‐negatives (E. coli, K. pneumoniae, A. baumannii, P. aeruginosa). The experiment in a line: Bacterial uptake, values stated for the Gram-negatives together. Format: cell-based. The settings on record: 30 min. The essentials: as §3
Where [10] appears, read: calculated from reduced quantity in supernatant.

Non-standard residues stand in square brackets, D forms with d. Residues, ends and D or L forms follow the SMILES beside them. *: point of attachment. Orn(α-tetramethylguanidino) = CN(C)C(=N[C@@H](CCCN)C(=O)*)N(C)C

For `CC[C@H](C)[C@H](NC(=O)[C@H](Cc1ccc(O)cc1)NC(=O)[C@@H](NC(=O)[C@@H]1CCCN1C(=O)[C@H](CCCNC(=N)N)NC(=O)[C@H](CC(N)=O)NC(=O)[C@H](CC(N)=O)NC(=O)[C@H](CCCN)N=C(N(C)C)N(C)C)C(C)C)C(=O)N1CCC[C@H]1C(=O)N[C@@H](CCCNC(=N)N)C(=O)N1CCC[C@H]1C(=O)N[C@@H](CCCNC(=N)N)C(=O)N1CCC[C@H]1C(=O)N1CCC[C@H]1C(=O)N[C@@H](Cc1c[nH]cn1)C(=O)N1CCC[C@H]1C(=O)N[C@@H](CCCNC(=N)N)C(=O)N[C@@H](CC(C)C)C(=O)O` [Api137] ({Orn(α-tetramethylguanidino)}-NNRPVYIPRPRPPHPRL-OH), the MIC against S. aureus DSM 6247 [1] was >128 (>56) mg/L; in the data set with A. baumannii ATCC 15308, 128 (56) mg/L; in the data set on K. pneumoniae ATCC 10031 [2] it was 2 (0.9) mg/L; in the data set on E. coli BW25113 [3], 4 (1.8) mg/L; against P. aeruginosa ATCC 27853, >128 (>56) mg/L. Moreover, in the data set on A. baumannii ATCC 15308 (MIC 4 μg/mL for E. coli and 128 μg/mL for A. baumannii), the “MIC, fold difference E. coli versus A. baumannii” value was found to be 32 fold. The “Effect of recombinant E. coli RF1 on K d” value in [4] was “did not affect”. For the same molecule, the “K d, fold higher than for E. coli” value in data set [5] is listed as 34 fold.

As for `CC[C@H](C)[C@H](NC(=O)[C@@H](CCCNC(=N)N)NC(=O)[C@H](CCCNC(=N)N)NC(=O)[C@@H]1CCCN1C(=O)[C@@H]1CCCN1C(=O)[C@H](CCCNC(=N)N)NC(=O)[C@@H]1CCCN1C(=O)[C@H](CCCNC(=N)N)NC(=O)[C@@H]1CCCN1C(=O)[C@H](CC(C)C)NC(=O)[C@H](Cc1ccc(O)cc1)NC(=O)[C@@H]1CCCN1C(=O)[C@@H]1CCCN1C(=O)[C@H](CCCCN)NC(=O)[C@H](CC(=O)O)NC(=O)[C@@H](N)C(C)C)C(=O)N[C@@H](Cc1ccc(O)cc1)C(=O)N[C@@H](CC(N)=O)C(=O)N[C@H](CCCNC(=N)N)C(N)=O` [Onc112] (H-VDKPPYLPRPRPPR[dR]IYN[dR]-NH2), the “Peptide per single cell, on average” value came out at 0.5 fg in the data set on E. coli BW25113 [6] and 0.3 fg with K. pneumoniae ATCC 10031 [8]. Besides, the “Uptake (peptide amount)” value in the data set on E. coli BW25113 [6] was 352 ng; in the data set with K. pneumoniae ATCC 10031 [8], 208 ng. In addition, the Uptake rate is given as approximately 44% in the data set on E. coli BW25113 [6] (setting [10]) and approximately 25% in the data set with K. pneumoniae ATCC 10031 [8] (setting [10]). Also, the MIC against S. aureus DSM 6247 [1] is listed as 64 (26.8) mg/L; against A. baumannii ATCC 15308, 32 (13.4) mg/L; against K. pneumoniae ATCC 10031 [2] it was 2 (0.8) mg/L; against E. coli BW25113 [3] it was 8 (3.4) mg/L; against P. aeruginosa ATCC 27853, 64 (26.8) mg/L. The “Total quantities determined in supernatants and pellets” value in the data set with S. aureus DSM 6247 [7] is reported as “around 110%”. Also, the Peptide per cell in the data set on E. coli BL21AI is 0.2 fg/cell. In data set [9] (high cell counts ∼7.5×10^9 cells/mL, typical value, except for E. coli), the “Relative peptide quantity in culture supernatants” value is “around 75%”. The Uptake rates result in data set [9] (low cell counts, Gram-negatives) is recorded as “below 20%”.
